From PMC4834131 (CPT: Pharmacometrics & Systems Pharmacology, 2016)
Values after ≈ are worked out from the molar mass of the structure shown.

Experiments:
[1] = PK study after i.v. administration in rats; type: in vivo; conditions: rat, plasma, iv, 90 nmol/kg
glucocorticoid receptor = biological target: T1, glucocorticoid receptor (Rattus norvegicus, UniProt P06536); experiment: In vivo glucocorticoid receptor occupancy study; conditions: iv, read-out: Observed receptor occupancy
T1 sequence (P06536 1-795): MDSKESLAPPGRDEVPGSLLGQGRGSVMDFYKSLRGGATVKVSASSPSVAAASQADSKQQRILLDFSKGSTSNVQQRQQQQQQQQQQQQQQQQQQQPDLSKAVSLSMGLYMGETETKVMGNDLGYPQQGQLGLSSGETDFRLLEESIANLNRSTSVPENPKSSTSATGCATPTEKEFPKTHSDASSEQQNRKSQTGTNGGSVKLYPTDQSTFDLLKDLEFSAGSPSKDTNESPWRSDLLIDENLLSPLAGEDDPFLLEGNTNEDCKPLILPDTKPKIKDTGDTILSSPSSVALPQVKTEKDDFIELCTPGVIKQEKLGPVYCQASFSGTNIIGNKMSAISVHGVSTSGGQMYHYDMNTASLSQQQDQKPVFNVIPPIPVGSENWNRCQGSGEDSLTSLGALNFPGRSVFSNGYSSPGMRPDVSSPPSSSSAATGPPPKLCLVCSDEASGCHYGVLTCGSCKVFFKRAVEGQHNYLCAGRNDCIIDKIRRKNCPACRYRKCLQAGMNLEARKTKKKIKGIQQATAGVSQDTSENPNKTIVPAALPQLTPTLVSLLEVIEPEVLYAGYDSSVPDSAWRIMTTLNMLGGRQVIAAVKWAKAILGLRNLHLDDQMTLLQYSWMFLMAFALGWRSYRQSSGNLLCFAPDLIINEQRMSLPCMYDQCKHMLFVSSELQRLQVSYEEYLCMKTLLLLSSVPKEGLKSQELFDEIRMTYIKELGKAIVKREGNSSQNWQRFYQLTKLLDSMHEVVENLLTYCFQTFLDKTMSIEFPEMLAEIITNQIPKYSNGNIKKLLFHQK

[2] = Estimation of solubility Cs by fitting PBPK model to total lung concentrations; type: in vivo; conditions: rat, inhaled, 11.3 nmol/kg
Summary of the method: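 Fit of the whole-body PBPK model with lung disposition to total lung concentrations in rats after nose-only inhalation (lung deposited dose 11.3 nmol/kg). Fitting used nonlinear least squares (Levenberg–Marquardt). The starting value came from an exhaustive sum-of-squares search over a broad range, then 300 candidates within ±200 nM of the best solution. Particle dissolution followed the Nernst–Brunner equation; all other inputs were fixed.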

[3] = In vitro apparent permeability across CaCo2-monolayers; type: in vitro ADME; conditions: human, Caco-2
[4] = Fraction unbound in plasma; type: in vitro ADME
logD7.4 = type: physicochemical; conditions: pH 7.4
[5] = Unbound lung volume of distribution; type: in vitro ADME

With `CCC(=O)O[C@]1(C(=O)SCF)[C@H](C)C[C@H]2[C@@H]3C[C@H](F)C4=CC(=O)C=C[C@]4(C)[C@@]3(F)[C@@H](O)C[C@@]21C` [fluticasone propionate] as the molecule, how does the clearance ([1]; CLP (plasma clearance)) read?
Its clearance is 182 mL/min/kg.

And the Vd ([1]; Vdss (volume of distribution at steady state))?
Its Vd is 12.5 L/kg.

And the receptor occupancy at 0.02 µmol/kg (glucocorticoid receptor)?
The receptor occupancy at 0.02 µmol/kg was 27 ± 9.7%.

And the receptor occupancy at 0.75 µmol/kg (glucocorticoid receptor)?
Its receptor occupancy at 0.75 µmol/kg is 100 ± 3.5%.

And the solubility [2]?
The solubility was 4.53 µM (≈ 2.27 µg/mL).

What about the Papp [3] of the same molecule?
Its Papp is 46.9 ×10⁻⁶ cm/s.

What about the fraction unbound [4] of the same molecule?
The fraction unbound was 0.016.

And the logD (logD7.4)?
The logD was 4.2.

And the “Vu,lung (unbound lung volume of distribution)” value [5]?
The value was 213.4 mL/g lung tissue.
